Columns and labels:
[1] = Selectivity index, ratio of CC50 for MDCK cells to EC50 for Influenza A virus A/WSN/33 (H1N1); assay type: toxicity; conditions: dog, read-out: Ratio CC50/EC50
[2] = Antiviral activity against Influenza A virus A/WSN/33(H1N1) infected in MDCK cells expressing ST6Gal 1 preincubated with virus and cells for 30 mins followed viral infection measured after 2 to 3 days by naphthalene black dye-based plaque reduction assay; assay type: functional, cell-based, Influenza A virus (A/WSN/1933(H1N1))
MDCK = assay: Cytotoxicity against MDCK cells after 48 hrs by neutral red uptake assay; assay type: cell-based, Canis lupus familiaris; conditions: dog
In short: (§1)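 Serially diluted compound in serum-free DMEM for 48 h at 37 °C, 5% CO2. Neutral red 40 µg/mL for 4 h, absorbance read at 540 nm. CC50 from variable-slope dose-response fit.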

Influenza A virus [3] = assay: Inhibition of Influenza A virus AM2 proton channel expressed in Xenopus laevis frog oocytes at 100 uM after 2 mins by electrophysiological two-electrode voltage clamp assay; assay type: cell-based
In short: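 Two-electrode voltage clamp on oocytes microinjected with RNA for AM2-WT or AM2-S31N. Compound at 100 µM for 2 min at pH 5.5. Read-out is percent inhibition of AM2 current, mean of three independent measurements.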

[4] = Antiviral activity against Influenza A virus A/Washington/29/2009(H1N1) infected in MDCK cells expressing ST6Gal 1 preincubated with virus and cells for 30 mins followed viral infection measured after 2 to 3 days by naphthalene black dye-based plaque reduction assay; assay type: functional, cell-based
In short: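 Plaque reduction assay in MDCK cells expressing ST6Gal I instead of regular MDCK cells. Virus stocks were grown in MDCK cells with 2 µg/ml N-acetyl trypsin, harvested at 2 days and clarified, then titered by plaque assay on ST6Gal I-expressing MDCK cells.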

A549 = assay: Cytotoxicity against human A549 cells after 48 hrs by neutral red uptake assay; assay type: cell-based; conditions: a549, 48 h; in short: as §1
Influenza A virus [5] = assay: Antiviral activity against Influenza A virus A/Denmark/524/2009 (H1N1) infected in MDCK cells expressing ST6Gal 1 preincubated with virus and cells for 30 mins followed viral infection measured after 2 to 3 days by naphthalene black dye-based plaque reduction assay; assay type: functional, cell-based
[6] = Selectivity index, ratio of CC50 for human A549 cells to EC50 for Influenza A virus A/Washington/29/2009 (H1N1); assay type: toxicity; conditions: read-out: Ratio CC50/EC50
Influenza A virus [7] = assay: Antiviral activity against Influenza A virus A/Switzerland/9715293/2013 (H3N2) infected in MDCK cells expressing ST6Gal 1 preincubated with virus and cells for 30 mins followed viral infection measured after 2 to 3 days by naphthalene black dye-based plaque reduction assay; assay type: functional, cell-based
[8] = Selectivity index, ratio of CC50 for human A549 cells to EC50 for Influenza A virus A/Switzerland/9715293/2013 (H3N2); assay type: toxicity; conditions: read-out: Ratio CC50/EC50
[9] = Selectivity index, ratio of CC50 for human A549 cells to EC50 for Influenza A virus A/Denmark/528/2009 (H1N1); assay type: toxicity; conditions: read-out: Ratio CC50/EC50
[10] = Selectivity index, ratio of CC50 for human A549 cells to EC50 for Influenza A virus A/Denmark/524/2009 (H1N1); assay type: toxicity; conditions: read-out: Ratio CC50/EC50
[11] = Selectivity index, ratio of CC50 for human A549 cells to EC50 for Influenza A virus A/WSN/33(H1N1); assay type: toxicity; conditions: read-out: Ratio CC50/EC50
[12] = Antiviral activity against Influenza A virus A/California/07/2009(H1N1) infected in MDCK cells expressing ST6Gal 1 preincubated with virus and cells for 30 mins followed viral infection measured after 2 to 3 days by naphthalene black dye-based plaque reduction assay; assay type: functional, cell-based
[13] = Selectivity index, ratio of CC50 for human A549 cells to EC50 for Influenza A virus A/California/07/2009 (H1N1); assay type: toxicity; conditions: read-out: Ratio CC50/EC50
[14] = Selectivity index, ratio of CC50 for human A549 cells to EC50 for Influenza A virus A/Texas/04/2009 (H1N1); assay type: toxicity; conditions: read-out: Ratio CC50/EC50
[15] = Antiviral activity against Influenza A virus A/Denmark/528/2009(H1N1) infected in MDCK cells expressing ST6Gal 1 preincubated with virus and cells for 30 mins followed viral infection measured after 2 to 3 days by naphthalene black dye-based plaque reduction assay; assay type: functional, cell-based
[16] = Antiviral activity against Influenza A virus A/Texas/04/2009(H1N1) infected in MDCK cells expressing ST6Gal 1 preincubated with virus and cells for 30 mins followed viral infection measured after 2 to 3 days by naphthalene black dye-based plaque reduction assay; assay type: functional, cell-based

For `CC(C)(C)c1ccc(CNC23CC4CC(CC(C4)C2)C3)cc1`, the selectivity ratio [1] was 3.7, the EC50 [2] was 3.5 µM and the CC50 (MDCK) was 12.8 µM. The inhibition (Influenza A virus [3]) was 9.9%.

With `CC[Si](C)(C)c1ccc(CNC23CC4CC(CC(O)(C4)C2)C3)cc1` the CC50 (MDCK) was 21.8 µM and the inhibition (Influenza A virus [3]) was 18.2%.

In the case of `CC(C)(C)c1ccc(CNC23CC4CC(CC(O)(C4)C2)C3)cc1`, the selectivity ratio [1] is reported as 12.8, the EC50 [2] is reported as 2.5 µM and the CC50 (MDCK) is reported as 32 µM. The inhibition (Influenza A virus [3]) was 22.3%.

With `C[Si](C)(C)c1ccc(CNC23CC4CC(CC(C4)C2)C3)nc1` the selectivity ratio [1] was 3, the EC50 [2] was 3.4 µM and the CC50 (MDCK) was 10.3 µM. It also gave an inhibition (Influenza A virus [3]) of 5.9%.

Compound `C[Si](C)(C)c1ccc(CNC23CC4CC(CC(O)(C4)C2)C3)cc1` has an EC50 [4] of 1.4 µM, a CC50 (A549) of 73.2 µM and an EC50 (Influenza A virus [5]) of 0.6 µM. For the same compound, the selectivity ratio [1] was 102, the selectivity ratio [6] was 52.3 and the EC50 (Influenza A virus [7]) was 0.7 µM. For the same compound, the selectivity ratio [8] was 105, the EC50 ([2]; Influenza A virus, MDCK) was 0.4 µM and the selectivity ratio [9] was 24.4. The selectivity ratio [10] was 122, the selectivity ratio [11] was 183 and the EC50 [12] was 1.2 µM. It also gave a selectivity ratio [13] of 61, a selectivity ratio [14] of 122 and an EC50 [15] of 3 µM. For the same compound, the EC50 [16] was 0.6 µM, the CC50 (MDCK) was 40.7 µM and the inhibition (Influenza A virus [3]) was 9.5%.

Work on `CC(C)[Si](c1ccc(CNC23CC4CC(CC(O)(C4)C2)C3)cc1)(C(C)C)C(C)C` yielded an EC50 ([2]; Influenza A virus, MDCK) greater than 10 µM, a CC50 (MDCK) of 11.4 µM and an inhibition (Influenza A virus [3]) of 17.8%.

In the case of `C[Si](C)(c1ccccc1)c1ccc(CNC23CC4CC(CC(O)(C4)C2)C3)cc1`, the selectivity ratio [1] is reported as 2.3, the EC50 [2] is reported as 5.9 µM and the CC50 (MDCK) is reported as 13.3 µM. It also gave an inhibition (Influenza A virus [3]) of 33.6%.

For `C[Si](C)(C)c1ccc(CNC23CC4CC(CC(C4)C2)C3)cc1`, the selectivity ratio [1] was 1.7, the EC50 [2] was 4.8 µM and the CC50 (MDCK) was 8 µM. For the same compound, the inhibition (Influenza A virus [3]) was 21.8%.
